The target of assay [1] is T1, Neuronal acetylcholine receptor; alpha3/beta4 (Rattus norvegicus, UniProt P04757+P12392). Kind of assay: Inhibition of rat alpha3beta4 nAChR expressed in Xenopus laevis oocytes by voltage clamp technique. Type of assay: cell-based. An outline of the steps: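 Oocytes expressing α3 chimera/β4 nAChR, voltage-clamped at ~22 °C. Concentrations below 1 μM perfused, with 1 s ACh pulses every 1 min; 1 μM and above given as a 5 min static bath. Lowest concentration tested 10 nM. IC50 from a concentration–response curve with top and bottom fixed at 100 and 0; n = 3–5 oocytes per concentration.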

In assay [2] the target is Neuronal acetylcholine receptor; alpha3/beta4 (Rattus norvegicus) (UniProt P04757+P12392). Kind of assay: Antagonist activity at rat alpha3beta4 nAChR expressed in HEK293 cells assessed as inhibition of epibatadine-induced effect at 10 uM after 30 mins by fluorescent membrane potential assay relative to mecamylamine. Format: cell-based. A digest of the protocol: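 Rat α3β4 nAChR stably expressed in HEK293 cells; crude, SPE-desalted individual peptides tested at 10 μM in HBSS with membrane potential blue dye, 30 min at 37 °C. Fluorescence change read after epibatidine (0.1 μM). Percent inhibition set against 10 μM mecamylamine taken as 100%.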

Assay [3] concerns the target T1, Neuronal acetylcholine receptor; alpha3/beta4. Kind of assay: Displacement of [3H]epibatadine from rat alpha3beta4 nAChR expressed in HEK293 cells after 2 hrs by betaplate counting analysis. Type of assay: cell-based. A digest of the protocol: (§1)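 Membranes from HEK293 cells stably expressing α3β4 or α4β2 nAChR, homogenised in 50 mM Tris pH 7.4 and washed by centrifugation. Incubated 2 h at room temperature with peptide and 0.31 nM [3H]epibatidine; filtered on PEI-soaked glass fibre, counted. Nonspecific binding with 0.1 μM unlabeled epibatidine. Ki by Cheng–Prusoff from IC50.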
(Loss of bound radioactivity is the signal in a displacement assay; it reports binding, not function.)

In assay [4] the test system is HEK293. Nature of the assay: Selectivity ratio of IC50 for rat alpha3beta4 nAChR expressed in HEK293 cells to IC50 for rat alpha3beta2 nAChR expressed in HEK293 cells. Type of assay: cell-based.
Assay [5] has as its target Neuronal acetylcholine receptor; alpha4/beta2 (Rattus norvegicus) (UniProt P09483+P12390). Nature of the assay: Displacement of [3H]epibatadine from rat alpha4beta2 nAChR expressed in HEK293 cells up to 10 uM after 2 hrs by betaplate counting analysis. Type of assay: cell-based. A digest of the protocol:
as §1

For assay [6], the target named is Neuronal acetylcholine receptor; alpha4/beta2 (Rattus norvegicus, UniProt P09483+P12390). Kind of assay: Antagonist activity at rat alpha4beta2 nAChR expressed in HEK293 cells assessed as inhibition of epibatadine-induced effect after 30 mins by fluorescent membrane potential assay. Type of assay: cell-based. A digest of the protocol:
(§2)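 Stably transfected HEK293 lines (KXα3β4R2, KXα3β2R2, KXα4β2R2; rat subunits) grown in DMEM/10% FBS with G-418, plated 24 h before assay. Cells washed with HBSS, peptide added, then membrane potential blue dye, 30 min at 37 °C. Fluorescence (ex 565/em 530 nm) read up to 60 s after epibatidine to 0.1 μM. IC50 from maximal responses across concentrations; n = 4.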

Assay [7] concerns the target T1, Neuronal acetylcholine receptor; alpha3/beta4. Kind of assay: Antagonist activity at rat alpha3beta4 nAChR expressed in HEK293 cells assessed as inhibition of epibatadine-induced effect after 30 mins by fluorescent membrane potential assay. Type of assay: cell-based. A digest of the protocol: as §2
Assay [8] deals with Neuronal acetylcholine receptor; alpha3/beta2 (Rattus norvegicus, UniProt P04757+P12390). Kind of assay: Antagonist activity at rat alpha3beta2 nAChR expressed in HEK293 cells assessed as inhibition of epibatadine-induced effect after 30 mins by fluorescent membrane potential assay. Type of assay: cell-based. An outline of the steps: as §2
In assay [9] the target is Neuronal acetylcholine receptor; alpha3/beta4 (Homo sapiens, UniProt P30926+P32297). Kind of assay: Antagonist activity at alpha3beta4 nAChR (unknown origin). Format: protein-complex assay. An outline of the steps:
as §2

The source made the active and inactive calls. The rule behind the calls is not given here. Bridge positions count the residues as written; N and C are the ends. Peptide text beside a SMILES is read from it. A value given as a limit tells only on which side of the number the result lay.

T1 sequence (P04757 whole entry, the tested form may be a part): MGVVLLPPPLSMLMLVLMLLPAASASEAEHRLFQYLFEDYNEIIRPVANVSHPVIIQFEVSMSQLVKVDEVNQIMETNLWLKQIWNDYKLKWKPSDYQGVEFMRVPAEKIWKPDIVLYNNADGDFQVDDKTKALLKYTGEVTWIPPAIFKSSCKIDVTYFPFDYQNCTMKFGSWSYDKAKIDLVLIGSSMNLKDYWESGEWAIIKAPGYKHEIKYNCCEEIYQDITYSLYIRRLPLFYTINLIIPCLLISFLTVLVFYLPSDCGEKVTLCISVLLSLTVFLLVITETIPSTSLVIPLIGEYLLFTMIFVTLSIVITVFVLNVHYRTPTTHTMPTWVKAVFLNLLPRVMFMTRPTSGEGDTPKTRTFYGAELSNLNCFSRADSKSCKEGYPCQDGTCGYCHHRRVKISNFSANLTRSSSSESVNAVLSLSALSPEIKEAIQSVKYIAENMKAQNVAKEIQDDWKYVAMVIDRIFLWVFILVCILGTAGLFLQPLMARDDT
T1 sequence (P12392 whole entry, the tested form may be a part): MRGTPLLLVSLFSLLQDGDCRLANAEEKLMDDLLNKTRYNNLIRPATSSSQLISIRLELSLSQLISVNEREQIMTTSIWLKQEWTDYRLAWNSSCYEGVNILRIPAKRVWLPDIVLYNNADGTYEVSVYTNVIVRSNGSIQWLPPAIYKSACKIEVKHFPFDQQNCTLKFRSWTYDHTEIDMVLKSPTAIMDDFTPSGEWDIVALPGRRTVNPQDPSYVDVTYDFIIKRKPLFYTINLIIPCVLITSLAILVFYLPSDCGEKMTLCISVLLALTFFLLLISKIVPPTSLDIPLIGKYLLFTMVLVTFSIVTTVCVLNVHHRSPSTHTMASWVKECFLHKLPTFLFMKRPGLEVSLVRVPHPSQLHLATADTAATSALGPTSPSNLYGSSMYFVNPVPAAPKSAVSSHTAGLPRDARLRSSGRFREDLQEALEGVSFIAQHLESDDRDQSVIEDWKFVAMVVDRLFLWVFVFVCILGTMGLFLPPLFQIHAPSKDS
Neuronal acetylcholine receptor; alpha4/beta2, sequence (P09483 whole entry): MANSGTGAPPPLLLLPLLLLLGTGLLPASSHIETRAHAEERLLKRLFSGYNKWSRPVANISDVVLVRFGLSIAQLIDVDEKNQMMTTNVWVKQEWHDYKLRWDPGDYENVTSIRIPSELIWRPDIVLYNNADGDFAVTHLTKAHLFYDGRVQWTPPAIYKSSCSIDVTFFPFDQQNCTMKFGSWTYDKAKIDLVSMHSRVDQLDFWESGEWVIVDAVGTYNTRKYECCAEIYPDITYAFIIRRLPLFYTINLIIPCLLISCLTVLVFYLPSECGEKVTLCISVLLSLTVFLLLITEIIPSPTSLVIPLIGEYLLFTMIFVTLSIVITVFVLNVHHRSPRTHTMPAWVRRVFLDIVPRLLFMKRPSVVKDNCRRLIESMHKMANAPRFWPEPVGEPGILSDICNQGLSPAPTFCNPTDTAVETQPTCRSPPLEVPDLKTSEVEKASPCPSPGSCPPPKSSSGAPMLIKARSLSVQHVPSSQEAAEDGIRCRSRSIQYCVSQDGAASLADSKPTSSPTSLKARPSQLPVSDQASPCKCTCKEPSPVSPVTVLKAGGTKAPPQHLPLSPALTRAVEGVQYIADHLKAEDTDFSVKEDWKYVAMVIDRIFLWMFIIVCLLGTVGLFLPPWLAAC
Neuronal acetylcholine receptor; alpha4/beta2, sequence (P12390 whole entry): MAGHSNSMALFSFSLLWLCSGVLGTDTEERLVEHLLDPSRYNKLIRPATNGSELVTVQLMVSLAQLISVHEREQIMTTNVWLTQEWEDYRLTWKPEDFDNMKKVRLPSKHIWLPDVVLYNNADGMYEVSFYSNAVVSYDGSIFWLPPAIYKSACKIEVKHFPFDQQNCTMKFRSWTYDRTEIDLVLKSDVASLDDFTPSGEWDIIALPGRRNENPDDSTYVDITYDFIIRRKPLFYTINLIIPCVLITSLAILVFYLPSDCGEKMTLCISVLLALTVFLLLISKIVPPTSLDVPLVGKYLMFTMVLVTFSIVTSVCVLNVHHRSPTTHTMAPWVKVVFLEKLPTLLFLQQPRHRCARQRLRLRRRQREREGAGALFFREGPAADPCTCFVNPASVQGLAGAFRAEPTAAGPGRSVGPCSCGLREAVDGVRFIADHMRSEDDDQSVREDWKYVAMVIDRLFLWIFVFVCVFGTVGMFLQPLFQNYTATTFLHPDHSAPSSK
Neuronal acetylcholine receptor; alpha3/beta2, sequence (P04757 whole entry): as the sequence (P04757 whole entry, the tested form may be a part) above
Neuronal acetylcholine receptor; alpha3/beta2, sequence (P12390 whole entry): as the sequence (P12390 whole entry) above
Neuronal acetylcholine receptor; alpha3/beta4 (Homo sapiens, UniProt P30926+P32297), sequence (P30926 whole entry): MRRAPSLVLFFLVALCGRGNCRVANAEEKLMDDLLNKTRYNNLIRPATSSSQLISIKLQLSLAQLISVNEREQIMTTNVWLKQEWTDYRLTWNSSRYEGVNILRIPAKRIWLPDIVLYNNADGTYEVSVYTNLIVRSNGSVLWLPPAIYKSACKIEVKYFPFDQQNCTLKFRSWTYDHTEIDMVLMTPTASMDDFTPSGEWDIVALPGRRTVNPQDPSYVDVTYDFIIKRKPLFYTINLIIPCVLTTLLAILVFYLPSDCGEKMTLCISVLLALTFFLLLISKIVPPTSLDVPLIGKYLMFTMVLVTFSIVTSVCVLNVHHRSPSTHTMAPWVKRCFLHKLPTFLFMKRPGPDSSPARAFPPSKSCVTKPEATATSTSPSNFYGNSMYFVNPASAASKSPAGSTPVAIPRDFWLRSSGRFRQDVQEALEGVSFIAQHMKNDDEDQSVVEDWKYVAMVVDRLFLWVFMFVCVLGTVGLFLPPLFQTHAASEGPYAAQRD
Neuronal acetylcholine receptor; alpha3/beta4 (Homo sapiens, UniProt P30926+P32297), sequence (P32297 whole entry): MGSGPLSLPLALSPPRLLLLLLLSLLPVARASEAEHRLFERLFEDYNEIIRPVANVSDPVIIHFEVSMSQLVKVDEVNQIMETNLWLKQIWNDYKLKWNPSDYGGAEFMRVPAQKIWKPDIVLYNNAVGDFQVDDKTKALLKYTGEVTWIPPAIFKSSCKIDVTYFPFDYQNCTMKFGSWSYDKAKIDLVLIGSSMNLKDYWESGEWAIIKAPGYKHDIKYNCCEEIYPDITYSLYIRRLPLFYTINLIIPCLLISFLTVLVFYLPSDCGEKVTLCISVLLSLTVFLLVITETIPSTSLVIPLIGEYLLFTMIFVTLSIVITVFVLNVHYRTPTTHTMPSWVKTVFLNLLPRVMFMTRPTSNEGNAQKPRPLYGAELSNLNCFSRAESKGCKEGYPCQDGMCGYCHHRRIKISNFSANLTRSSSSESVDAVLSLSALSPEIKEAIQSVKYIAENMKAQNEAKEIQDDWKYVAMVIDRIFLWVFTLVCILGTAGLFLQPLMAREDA

What is called IC50 is the concentration needed to halve the response being measured. For orientation: inhibition means the drop in the measured response relative to a control, in per cent. As a reminder, the Ki is the equilibrium dissociation constant of an inhibitor or competing ligand from its target. A lower Ki goes with higher affinity. On to `CC(C)C[C@@H]1NC(=O)[C@H](C(C)C)NC(=O)[C@H](C)NC(=O)[C@@H]2CSSC[C@H](NC(=O)CN)C(=O)N[C@@H](CSSC[C@@H](C(=O)O)NC(=O)[C@H](Cc3ccc(O)cc3)NC1=O)C(=O)N[C@@H](CO)C(=O)N[C@@H]([C@H](C)O)C(=O)N1CCC[C@H]1C(=O)N1CCC[C@H]1C(=O)N2`, for which the IC50 was 27.7 nM in assay [1], more than 10000 nM in assay [6], 265 nM in assay [7] and 26 nM in assay [8]. Further, the inhibition in assay [2] turned out to be 94.4%. The compound further gave a Ki in assay [3] of 851 nM. Besides, the Ratio IC50 in [4] was 10. Also, the outcome in assay [5] was inactive.

`CC(C)C[C@@H]1NC(=O)[C@H](CCC(=O)O)NC(=O)[C@@H]2CCCN2C(=O)[C@H](Cc2cnc[nH]2)NC(=O)[C@H](CC(N)=O)NC(=O)[C@H](C(C)C)NC(=O)[C@H](CO)NC(=O)[C@@H]2CSSC[C@H](NC(=O)CN)C(=O)N[C@@H](CSSC[C@@H](C(=O)O)NC1=O)C(=O)N[C@@H](CO)C(=O)N[C@@H](Cc1cnc[nH]1)C(=O)N1CCC[C@H]1C(=O)N[C@@H](C)C(=O)N2` (H-GCCSHPACSVNHPELC-OH; disulfide 2-8, 3-16) came in with an IC50 in assay [1] of 480 nM.

For `C[C@@H]1NC(=O)[C@H](Cc2ccccc2)NC(=O)[C@@H]2CSSC[C@H](NC(=O)CN)C(=O)N[C@@H](CSSC[C@@H](C(=O)O)NC(=O)[C@H](CC(=O)O)NC(=O)[C@@H]3CCCN3C(=O)[C@H](CC(N)=O)NC(=O)[C@H]([C@@H](C)O)NC1=O)C(=O)N[C@@H](CO)C(=O)N[C@@H](Cc1ccc(O)cc1)C(=O)N1CCC[C@H]1C(=O)N1CCC[C@H]1C(=O)N2`, the half-maximal inhibitory concentration (IC50) in assay [1] stood at 770 nM.

Compound `CC[C@H](C)[C@@H]1NC(=O)[C@H](Cc2cnc[nH]2)NC(=O)[C@@H]2CCCN2C(=O)[C@H](CC(N)=O)NC(=O)[C@H](CC(N)=O)NC(=O)[C@H](C(C)C)NC(=O)[C@H](CC(N)=O)NC(=O)[C@@H]2CSSC[C@H](NC(=O)CN)C(=O)N[C@@H](CSSC[C@@H](C(=O)O)NC1=O)C(=O)N[C@@H](CO)C(=O)N[C@@H](Cc1cnc[nH]1)C(=O)N1CCC[C@H]1C(=O)N[C@@H](C)C(=O)N2` (H-GCCSHPACNVNNPHIC-OH; disulfide 2-8, 3-16) registered an IC50 in [9] of 97 nM.

Values taken from ChEMBL document CHEMBL3232963, “Discovery of a potent and selective α3β4 nicotinic acetylcholine receptor antagonist from an α-conotoxin synthetic combinatorial library” (J Med Chem, 2014).
